Experimental findings from ChEMBL document CHEMBL1811796, “Requirements for mammalian carboxylesterase inhibition by substituted ethane-1,2-diones” (Bioorg Med Chem, 2011) are described below.

In general, pKi refers to −log10 of the Ki, conventionally taken in molar units. As a reminder, the pIC50 is the IC50 on a negative log10 scale, so that one unit is a factor of ten. Usually inhibition stands for the share of the control response that was lost under treatment.

Data set [1] deals with T1, Liver carboxylesterase 1 (Homo sapiens, UniProt P23141).
T1 sequence (P23141 whole entry): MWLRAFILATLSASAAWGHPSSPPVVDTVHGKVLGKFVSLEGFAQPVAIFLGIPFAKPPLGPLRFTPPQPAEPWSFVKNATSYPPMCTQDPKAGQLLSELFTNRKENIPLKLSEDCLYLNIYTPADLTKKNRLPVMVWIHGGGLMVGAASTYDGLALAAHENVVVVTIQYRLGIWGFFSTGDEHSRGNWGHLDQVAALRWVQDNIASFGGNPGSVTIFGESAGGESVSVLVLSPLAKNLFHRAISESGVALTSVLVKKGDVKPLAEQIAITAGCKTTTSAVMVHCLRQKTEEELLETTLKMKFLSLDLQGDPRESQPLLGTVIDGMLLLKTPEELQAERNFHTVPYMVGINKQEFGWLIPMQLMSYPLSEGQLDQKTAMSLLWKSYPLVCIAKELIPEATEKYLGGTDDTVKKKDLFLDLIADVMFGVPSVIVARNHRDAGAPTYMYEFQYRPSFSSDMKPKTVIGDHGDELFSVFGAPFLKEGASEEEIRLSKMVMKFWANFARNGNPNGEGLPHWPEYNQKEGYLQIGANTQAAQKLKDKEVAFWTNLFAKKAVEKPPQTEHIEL
Description: Inhibition of human liver carboxylesterase1 using o-nitrophenyl acetate as substrate after 5 mins by spectrophotometry. The method, boiled down:
(§1)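 hCE1 and rabbit liver CE were purified from baculovirus-infected Spodoptera frugiperda cells, with 3 mM o-nitrophenyl acetate as substrate. A4₂₀ was read every 15 s for 5 min versus no-inhibitor wells. Screening was at 100 μM; compounds giving >50% reduction were rescreened from 1 pM to 100 μM. Ki came from fitting a partial-inhibition (α, β) model.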

Data set [2] addresses Cholinesterase (Homo sapiens, UniProt P06276). Description: Inhibition of human butyrylcholinesterase using butyrylthiocholine as substrate by spectrophotometry. The method, boiled down: (§2)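 Human AChE and BChE were commercial enzymes. Substrate was 1 mM acetylthiocholine for AChE and 1 mM butyrylthiocholine for BChE.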
In data set [3] the target is T2, Cocaine esterase (Homo sapiens, UniProt O00748).
T2 sequence (O00748 whole entry): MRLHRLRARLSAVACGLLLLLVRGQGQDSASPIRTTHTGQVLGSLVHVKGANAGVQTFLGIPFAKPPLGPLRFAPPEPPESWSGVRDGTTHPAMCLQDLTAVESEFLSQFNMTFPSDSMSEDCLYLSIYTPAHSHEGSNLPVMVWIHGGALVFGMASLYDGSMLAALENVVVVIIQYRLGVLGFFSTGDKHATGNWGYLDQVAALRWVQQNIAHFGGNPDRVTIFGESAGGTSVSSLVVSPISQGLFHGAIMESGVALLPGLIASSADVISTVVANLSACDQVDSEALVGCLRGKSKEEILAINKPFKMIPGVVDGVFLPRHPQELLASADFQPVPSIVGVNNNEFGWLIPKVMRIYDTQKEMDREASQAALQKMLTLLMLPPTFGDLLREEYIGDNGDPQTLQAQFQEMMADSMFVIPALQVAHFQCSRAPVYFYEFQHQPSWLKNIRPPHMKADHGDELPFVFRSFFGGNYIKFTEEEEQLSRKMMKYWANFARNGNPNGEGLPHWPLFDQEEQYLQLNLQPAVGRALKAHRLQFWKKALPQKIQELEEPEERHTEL
The experiment in a line: Inhibition of human intestinal carboxylesterase using o-nitrophenyl acetate as substrate after 5 mins by spectrophotometry.

Data set [4] has as its target Acetylcholinesterase (Homo sapiens, UniProt P22303). Description: Inhibition of human acetylcholinesterase using acetylthiocholine as substrate by spectrophotometry. The method, boiled down:
as §2

The target in data set [5] is T3, Liver carboxylesterase 1 (Oryctolagus cuniculus, UniProt P12337).
T3 sequence (P12337 whole entry): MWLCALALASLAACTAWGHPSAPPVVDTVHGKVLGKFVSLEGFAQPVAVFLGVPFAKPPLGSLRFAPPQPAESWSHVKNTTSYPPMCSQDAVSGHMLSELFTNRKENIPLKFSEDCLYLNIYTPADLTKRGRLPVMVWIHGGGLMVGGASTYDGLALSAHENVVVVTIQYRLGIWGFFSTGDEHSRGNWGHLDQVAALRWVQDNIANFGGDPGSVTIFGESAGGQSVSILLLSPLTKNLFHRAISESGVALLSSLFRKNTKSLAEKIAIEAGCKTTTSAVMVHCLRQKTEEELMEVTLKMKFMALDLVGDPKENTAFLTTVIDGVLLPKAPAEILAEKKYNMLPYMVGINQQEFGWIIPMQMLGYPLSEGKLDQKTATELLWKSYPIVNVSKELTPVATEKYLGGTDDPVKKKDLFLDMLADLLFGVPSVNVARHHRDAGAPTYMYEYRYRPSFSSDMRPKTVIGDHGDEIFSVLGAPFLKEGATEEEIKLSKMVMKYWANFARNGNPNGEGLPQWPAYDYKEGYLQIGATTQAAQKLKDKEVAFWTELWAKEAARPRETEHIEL
Description: Inhibition of rabbit liver carboxylesterase using o-nitrophenyl acetate as substrate after for 5 mins by spectrophotometry. The method, boiled down: as §1

A short description of data set [6]: Stability of the compound assessed as hydrolysis liberating phenol in aqueous solution at pH 7.4 after 5 mins. The following applies: read-out: Activity. Type of data set: physicochemical. The method, boiled down: (§3)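 Compound at 200 μM in 50 mM Hepes pH 7.4, held 1, 5 or 20 min at rt or 37°C, with or without CE. Reactions were stopped with acetonitrile. Products were identified by reverse-phase HPLC with UV detection against phenol/thiophenol/aniline marker standards and no-enzyme samples.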

A short description of data set [7]: Cytotoxicity against human U373MG cells expressing human intestinal carboxylesterase after 4 days in drug free medium by coulter counter. Type of data set: functional, cell-based, U-373MG ATCC. The following applies: U373 MG, 96 h.
Data set [8] is described as follows: Cytotoxicity against human U373MG cells expressing human intestinal carboxylesterase after 4 days in drug free medium by coulter counter in presence of CPT-11. The following applies: U373 MG, 96 h. Type of data set: functional, cell-based, U-373MG ATCC. The method, boiled down:
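U373MG cells stably expressing hiCE, seeded at 50,000 cells/well and left to adhere overnight. Cells were pre-incubated 1 h with inhibitor (10 μM), then exposed 2 h to inhibitor plus CPT-11 (0–100 μM). After washing, cells grew 4 days (~3 doublings) in drug-free medium and were counted. Runs were in triplicate, with survival compared to inhibitor-free controls. IC50 was taken from survival curves.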

The subject of data set [9] is U373 MG. The experiment in a line: Reduction of CPT-11 induced cytotoxicity against human U373MG cells at 10 uM pre-incubated for 1 hr measured after 4 days in drug free medium by coulter counter. Type of data set: functional, cell-based. The following applies: U-373MG ATCC. The method, boiled down: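 U373MG cells expressing hiCE were plated at 50,000 cells/well and left to adhere overnight. They got 1 h pre-incubation with 10 μM inhibitor, then 2 h with inhibitor plus CPT-11 (0–100 μM). Cells were washed, grown 4 days drug-free and Coulter-counted. Runs were in triplicate against no-inhibitor controls, and IC50 came from survival curves.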

The target of data set [10] is T4, intestinal carboxylesterase (cocaine esterase) (Homo sapiens, UniProt O00748).
T4 sequence (O00748 whole entry): T2 sequence (O00748 whole entry)
Description: Inhibition of intestinal carboxylesterase in human U373MG cells using 4-methylumbelliferone acetate as substrate at 10 uM after 1 hrs pre-incubation by fluorimetry. The data set is classed as cell-based, U-373MG ATCC. The following applies: U373MG cells with intestinal carboxylesterase, probe 4-methylumbelliferone acetate.

The target of data set [11] is T2, Cocaine esterase. The experiment in a line: Inhibition of human intestinal carboxylesterase assessed as hydrolysis of CPT-11 after 5 mins by HPLC.
Data set [12] is described as follows: Stability of the compound assessed as hydrolysis liberating thiophenol in aqueous solution at pH 7.4 after 5 mins. The data set is classed as physicochemical. The arrangement: scale not given: the % may be the effect or the level left. The following applies: buffer, pH 7.4, 5 min. The method, boiled down:
as §3

The structures appear in SMILES notation. pIC50, pKi: −log10 of the molar value. Activity calls are given as the source filed them. The calls are words filed in the database; no cut-off is given here.

Cholinesterase, sequence (P06276 whole entry): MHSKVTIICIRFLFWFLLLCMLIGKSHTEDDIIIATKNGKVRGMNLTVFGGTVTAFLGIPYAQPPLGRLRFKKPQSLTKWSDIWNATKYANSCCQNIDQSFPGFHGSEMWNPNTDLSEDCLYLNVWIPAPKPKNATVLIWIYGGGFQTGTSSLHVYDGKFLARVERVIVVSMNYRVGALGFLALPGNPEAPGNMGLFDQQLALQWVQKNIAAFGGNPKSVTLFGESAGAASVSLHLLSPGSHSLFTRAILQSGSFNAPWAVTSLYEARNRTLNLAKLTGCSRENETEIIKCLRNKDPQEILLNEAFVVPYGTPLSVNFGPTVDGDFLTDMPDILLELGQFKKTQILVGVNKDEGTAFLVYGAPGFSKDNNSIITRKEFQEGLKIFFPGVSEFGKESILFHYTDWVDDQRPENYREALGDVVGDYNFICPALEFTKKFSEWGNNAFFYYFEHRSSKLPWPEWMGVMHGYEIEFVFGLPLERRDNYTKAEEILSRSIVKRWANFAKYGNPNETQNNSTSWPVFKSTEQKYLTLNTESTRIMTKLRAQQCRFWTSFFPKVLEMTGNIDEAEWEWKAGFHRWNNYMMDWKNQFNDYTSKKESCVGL
Acetylcholinesterase, sequence (P22303 whole entry): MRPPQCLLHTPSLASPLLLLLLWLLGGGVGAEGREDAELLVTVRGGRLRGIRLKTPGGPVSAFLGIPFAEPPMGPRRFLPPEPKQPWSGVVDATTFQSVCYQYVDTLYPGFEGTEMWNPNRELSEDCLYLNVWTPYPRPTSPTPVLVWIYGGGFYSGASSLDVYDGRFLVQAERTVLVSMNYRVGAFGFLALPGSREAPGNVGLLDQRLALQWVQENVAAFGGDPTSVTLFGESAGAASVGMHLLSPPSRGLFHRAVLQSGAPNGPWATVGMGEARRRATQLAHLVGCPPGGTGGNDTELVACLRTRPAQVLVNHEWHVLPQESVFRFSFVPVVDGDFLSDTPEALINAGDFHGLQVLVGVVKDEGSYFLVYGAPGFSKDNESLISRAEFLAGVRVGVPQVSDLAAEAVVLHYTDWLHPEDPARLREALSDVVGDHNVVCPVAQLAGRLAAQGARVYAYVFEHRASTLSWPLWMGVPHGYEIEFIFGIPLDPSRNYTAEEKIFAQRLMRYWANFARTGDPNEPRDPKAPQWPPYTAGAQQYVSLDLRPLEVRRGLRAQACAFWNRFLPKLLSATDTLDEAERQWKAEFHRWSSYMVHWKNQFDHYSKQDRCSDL

Regarding `O=C(Nc1ccccc1)C(=O)Nc1ccccc1`, the pKi in data set [1], in data set [2], in [3], in data set [4] and in [5] was < 4.00 each time.

`O=C(Oc1ccccc1)C(=O)Oc1ccccc1` [DIPHENYL ETHANEDIOAT]: the pKi in data set [1], in [2], in data set [3], in data set [4] and in data set [5] was < 4.00 in each case. In addition, in data set [6], the degraded at 5 min was > 40%.

Turning to `CCc1c2c(nc3ccc(OC(=O)N4CCC(N5CCCCC5)CC4)cc13)-c1cc3c(c(=O)n1C2)COC(=O)[C@]3(O)CC`, the pIC50 in data set [7] is 5.44.

For the molecule `O=C(C(=O)c1ccccc1)c1ccccc1` [BENZIL], the values for the pIC50 in data set [7] and in [8] were < 4.00 and 4.64, respectively.

Turning to `CCCCCCCCC(=O)C(=O)CCCCCCCC`, the pKi in [1] was 9.08; in data set [2], < 4.00; in data set [4], < 4.00.

For `CCC(=O)C(=O)CC`, the pKi in data set [1], in data set [2], in [3], in [4] and in data set [5] was < 4.00 each time.

`O=C(Cc1ccccc1)C(=O)Cc1ccccc1`: the pKi in [1] is 5.51; in [2], < 4.00; in data set [3], 4.67; in data set [4], < 4.00; in data set [5], < 4.00.

With `O=C(C(=O)C1CCCCC1)C1CCCCC1`, the pKi in [1] was 8.30; in data set [3] it was 7.14; in data set [5] it was 7.57.

In the case of `CCCCCCC(=O)C(=O)CCCCCC`, the values for the pKi in data set [1], in data set [2] and in data set [4] were 8.32, < 4.00 and < 4.00, respectively. The pIC50 was < 4.00 in data set [7] and 5.40 in data set [8]. Moreover, in data set [9], the outcome was inactive.

On to `CCC(=O)C(=O)c1ccccc1`, for which the pKi in [1] was 5.81; in data set [2] it was < 4.00; in data set [3] it was 5.62; in [4] it was < 4.00; in [5], 4.90; in data set [11], 5.70. The molecule further showed an inhibition at 1 h, 10 µM in [10] of 70.3%.

With `CCCCC(=O)C(=O)CCCC`, the results for the pKi in data set [1], in data set [2] and in data set [4] were 7.33, < 4.00 and < 4.00, respectively.

Consider `CCCC(=O)C(=O)CCC`, for which the pKi in data set [1] was 5.09; in data set [2], < 4.00; in data set [4], < 4.00; in [5], 4.75.

Take `O=C(Sc1ccccc1)C(=O)Sc1ccccc1`: the pKi in data set [1], in data set [2], in data set [3], in data set [4] and in data set [5] was < 4.00 each time. In addition, the Activity in data set [12] is given as > 40%.

For `O=C(C(=O)C(Br)c1ccccc1)C(Br)c1ccccc1` (stereo not given), the figures for the pKi in data set [1], in [2] and in data set [4] were 6.97, < 4.00 and < 4.00, respectively.

As for `CCCCCCC(=O)C(=O)c1ccccc1`, the pKi in data set [1] is 8.66; in [2], < 4.00; in data set [4], < 4.00; in data set [5], 7.55. In addition, the values for the pIC50 in [7] and in data set [8] were < 4.00 and 4.99, respectively.

For the molecule `CCCC(=O)C(=O)c1ccccc1`, the pKi in data set [1] was 6.99; in [2], < 4.00; in data set [4], < 4.00.

Consider `CCCCCCCC(=O)C(=O)CCCCCCC`, for which the pKi in data set [1] was 8.12; in data set [2], < 4.00; in data set [4], < 4.00.

Take `CCCCCC(=O)C(=O)c1ccccc1`: the pKi was 8.18 in [1], < 4.00 in [2], < 4.00 in data set [4] and 6.96 in data set [5].

Regarding `CCCCC(=O)C(=O)c1ccccc1`, the figures for the pKi in data set [1], in data set [2] and in [4] were 7.58, < 4.00 and < 4.00, respectively.

With `CCCCCC(=O)C(=O)CCCCC`, the pKi in data set [1] is 8.52; in data set [2] it was < 4.00; in [4], < 4.00.

For the molecule `O=C(Cc1ccccc1)C(=O)C(Br)c1ccccc1` (stereo not given), the pKi is 5.58 in [1], < 4.00 in data set [2], < 4.00 in data set [4] and 5.43 in [5].
